Source: article PMC7114156 (Antiviral Research, 2009)
Where “and” joins values, the source holds several entries; their conditions need not be identical. Identical values can stand only once. Like-named read-outs stand apart in the source and are kept apart here. Marks after values point to notes of the source that are not given here.

Legend:
[1] = Growth of HUVEC endothelial cells, MTS; assay type: cell-based; conditions: human
How it was run: (§1)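 Primary cells were plated in 96-well plates with serial dilutions of test compound, 3 nM to 100 μM, for 72 h at 37 °C. Read-out was CTG for resting B and CD4 T cells and MTS for PBMC, WI38 and HUVEC. Purity was 90–95% for B cells and 97% for CD4 cells. Activated PBMCs were stimulated with phytohemagglutinin plus IL2.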

[2] = test system: HPV-31; assay: HPV DNA by qPCR in CIN612 cells; assay type: cell-based
[3] = test system: IM9 cells; assay: Apoptosis assay; assay type: cell-based, human; conditions: IM9, 20 h exposure
How it was run: (§2)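 Apoptosis read as cytoplasmic histone-associated DNA fragments with a Cell Death Detection ELISA kit. Exposure was 20 h for IM9 and MT4 and 40 h for W12 and U937. A405 was read kinetically at 30 °C, and the rate per hour came from linear regression of the linear portion. A Fas-activating antibody was the positive control.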

[4] = test system: U937; assay: Growth of U937, MTS; assay type: cell-based, human
How it was run: (§3)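 Cells were plated in 96-well plates in medium holding serial dilutions of test compound, 1 nM to 10 μM, with DMSO ≤1% (v/v) final. Growth was read by MTS after 72 h at 37 °C: 2 h with reagent plus phenazine methosulfate, then A490. K and Imax came from a fit to a modified Hill equation. Vero cells are African Green monkey.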

[5] = test system: MT4 cells; assay: Growth of MT4 cell line; assay type: cell-based, human; conditions: for EC50: K ∼ EC50
[6] = test system: Caski; assay: Growth of Caski; assay type: cell-based, human; conditions: 72 h
How it was run: (§4)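 Cell lines carrying integrated viral genomes were plated in 96-well plates in medium with test compound. Growth was read by ATP luminescence (CellTiter-Glo) for HEK293 and WI38 VA13, and by MTS reduction (A490 after 2 h at 37 °C) for Namalwa, W12 20861, SiHa, Caski and HeLa. K and Imax came from a fit to a modified Hill equation.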

[7] = test system: IFIT1 promoter; assay: Luciferase assay, luciferase under control of the IFIT1 promoter in HEK293 cells; assay type: cell-based, human; conditions: 10 and 30 nM, over a 48-h period
[8] = test system: WI38 VA13; assay: Growth of WI38 VA13; assay type: cell-based, human
How it was run: as §4

[9] = test system: W12 cells; assay: Apoptosis assay; assay type: cell-based, human; conditions: W12, 40 h exposure
How it was run: as §2

[10] = test system: HSV-1; assay: HSV-1 infection in Vero cells; assay type: cell-based
[11] = Growth of resting CD4 T cells, CTG; assay type: cell-based; conditions: human
How it was run: as §1

[12] = Bone marrow toxicity assay, granulocyte/macrophage progenitors; assay type: cell-based; conditions: human, granulocyte/macrophage bone marrow progenitor cells
[13] = test system: activated primary B cells; assay: Growth of activated primary B cells, CTG; assay type: cell-based, human; conditions: read-out: CC50, host primary cell growth, 72 h
[14] = Growth of activated primary CD4 T cells, CTG; assay type: cell-based; conditions: human, CC50, host primary cell growth
[15] = Growth of activated PBMC, MTS; assay type: cell-based; conditions: human, activated PBMCs
How it was run: as §1

[16] = test system: HEK293; assay: Growth of HEK293; assay type: cell-based, human
How it was run: as §4

[17] = test system: HKC cells; assay: mRNA measurement by RT-qPCR in HKC cells; assay type: cell-based, human; conditions: for Fold increase due to GSK983, ABCD1 mRNA / Fold increase due to GSK983, ABCG1 mRNA / Fold increase due to GSK983, ADAMTS5 mRNA / Fold increase due to GSK983, BIK mRNA / Fold increase due to GSK983, MDM2 mRNA / Fold increase due to GSK983, MGP mRNA / Fold increase due to GSK983, CDKN1A mRNA / Fold increase due to GSK983, CSF2 mRNA / Fold increase due to GSK983, IFI6 mRNA / Fold increase due to GSK983, IFI16 mRNA / Fold increase due to GSK983, MMP1 mRNA / Fold increase due to GSK983, IRF3 mRNA / Fold increase due to GSK983, IRF9 mRNA: HKC cells
[18] = test system: Vero cells; assay: Growth of uninfected Vero cells, MTS; assay type: cell-based, African Green monkey
How it was run: as §3

[19] = test system: BJAB; assay: Growth of BJAB, MTS; assay type: cell-based, human; conditions: 72 h
How it was run: as §3

[20] = test system: HPV-16; assay: HPV DNA by qPCR in HKC/HPV16 cells; assay type: cell-based
[21] = test system: Molt4; assay: Growth of Molt4, MTS; assay type: cell-based, human
How it was run: as §3

[22] = test system: cell lines immortalized by non-viral transformation events; assay: Growth of cell lines immortalized by non-viral transformation events; assay type: cell-based; conditions: Homo sapiens, read-out: Median effect concentrations, range
How it was run: as §3

[23] = 10 nM, 24 h, not significantly different from 1
[24] = 100 nM, 24 h, not significantly different from 1
[25] = 100 nM, 48 h, not significantly different from 1

SMILES: O=C(N[C@@H]1CCCc2c1[nH]c1ccc(Cl)cc21)c1ccccn1 [GSK983, N-[(1R)-6-Chloro-2,3,4,9-tetrahydro-1H-carbazol-1-yl]-2-pyridinecarboxamide]
- CC50 at 72 h [1]: > 10 µM
- Imax, HPV DNA, qPCR ([2]; CIN612, HPV type 31): 86 ± 1%
- Selectivity index ([2]; HPV DNA qPCR in CIN612 vs HKC): 16,600 ± 5,000
- EC50 ([2]; read-out: K, HPV DNA, qPCR): 0.0024 ± 0.0001 µM
- Apoptosis [3]: induced apoptosis
- EC50 ([4]; Homo sapiens, U-937, 72 h, read-out: K, growth, MTS): 0.026 ± 0.004 µM
- Outcome of growth inhibition over time ([4]; U937, 3 days, rate of MTS reduction): cytostasis
- Imax, Growth, MTS ([4]; U937, monocyte, 72 h): 55 ± 2%
- EC50 ([5]; Homo sapiens, MT4, 72 h, read-out: K, cell line growth, MT4 (HTLV1), CTG, 72 h): 0.008 µM
- Selectivity index ([5]; MT4 (HTLV1) vs activated CD4 T cell): 7600 ± 1000
- EC50 ([5]; read-out: K, cell line growth, MT4 (HTLV1), CTG, 72 h): 0.0075 ± 0.0006 µM
- Imax, Growth, MTS ([6]; Caski, HPV16 integrated): 33 ± 1.5%
- EC50 ([6]; Homo sapiens, Ca-Ski, read-out: K, Growth, MTS): 0.032 ± 0.006 µM
- Induction of luciferase under control of the IFIT1 promoter [7]: Strong induction
- EC50 ([8]; Homo sapiens, WI-38 VA13, 72 h, read-out: K, Growth, CTG): 0.016 ± 0.005 µM
- Imax, Growth, CTG ([8]; WI38 VA13, SV40 integrated, 72 h): 28% and 28 ± 2%
- Apoptosis [9]: apoptosis did not occur
- Susceptibility of HSV-1 ([10]; at concentrations below 1 μM): not susceptible
- Inhibition of HSV-1 infection in Vero cells ([10]; concentration range 1 nM to 100 μM): 50% inhibition in the micromolar range
- CC50 at 72 h [11]: 60 µM
- CC50 [12]: 160 µM
- CC50 [13]: > 10 µM
- CC50 at 72 h [14]: 57 µM
- CC50 at 72 h [15]: 224 µM
- Imax, Growth, CTG ([16]; HEK293, Adenovirus 5 integrated, 72 h): 52 ± 2%
- EC50 ([16]; Homo sapiens, HEK293, 72 h, read-out: K, Growth, CTG): 0.012 ± 0.002 µM
- Fold increase due to GSK983, ABCD1 mRNA ([17]; 10 nM, 24 h): 2.0 fold
- Fold increase due to GSK983, ABCG1 mRNA ([17]; 10 nM, 24 h): 2.5 fold
- Fold increase due to GSK983, ADAMTS5 mRNA ([17]; 10 nM, 24 h): 2.6 fold
- Fold increase due to GSK983, BIK mRNA ([17]; 10 nM, 24 h): 2.2 fold
- Fold increase due to GSK983, MDM2 mRNA ([17]; 10 nM, 24 h): 2.1 fold
- Fold increase due to GSK983, MGP mRNA ([17]; 10 nM, 24 h): 1.9 fold
- Fold increase due to GSK983, CDKN1A mRNA [17, 23]: 1.7 ^b fold
- Fold increase due to GSK983, CSF2 mRNA [17, 23]: 1 ^b fold
- Fold increase due to GSK983, IFI6 mRNA [17, 23]: 1.3 ^b fold
- Fold increase due to GSK983, IFI16 mRNA [17, 23]: 2.3 ^b fold
- Fold increase due to GSK983, MMP1 mRNA [17, 23]: 5.8 ^b fold
- Fold increase due to GSK983, ABCD1 mRNA ([17]; 10 nM, 48 h): 4.5 fold
- Fold increase due to GSK983, ABCG1 mRNA ([17]; 10 nM, 48 h): 3.1 fold
- Fold increase due to GSK983, ADAMTS5 mRNA ([17]; 10 nM, 48 h): 2.3 fold
- Fold increase due to GSK983, BIK mRNA ([17]; 10 nM, 48 h): 1.8 fold
- Fold increase due to GSK983, CDKN1A mRNA ([17]; 10 nM, 48 h): 1.6 fold
- Fold increase due to GSK983, CSF2 mRNA ([17]; 10 nM, 48 h): 4.1 fold
- Fold increase due to GSK983, IFI16 mRNA ([17]; 10 nM, 48 h): 2.7 fold
- Fold increase due to GSK983, IRF3 mRNA ([17]; 10 nM, 48 h): 2.4 fold
- Fold increase due to GSK983, MDM2 mRNA ([17]; 10 nM, 48 h): 3.2 fold
- Fold increase due to GSK983, MGP mRNA ([17]; 10 nM, 48 h): 2.9 fold
- Fold increase due to GSK983, MMP1 mRNA ([17]; 10 nM, 48 h): 2.2 fold
- Fold increase due to GSK983, IRF9 mRNA ([17]; 10 nM, 48 h, not significantly different from 1): 1.5 ^b fold
- Fold increase due to GSK983, ABCD1 mRNA ([17]; 100 nM, 24 h): 2.3 fold
- Fold increase due to GSK983, ABCG1 mRNA ([17]; 100 nM, 24 h): 5.0 fold
- Fold increase due to GSK983, BIK mRNA ([17]; 100 nM, 24 h): 2.3 fold
- Fold increase due to GSK983, CDKN1A mRNA ([17]; 100 nM, 24 h): 1.8 fold
- Fold increase due to GSK983, CSF2 mRNA ([17]; 100 nM, 24 h): 2.8 fold
- Fold increase due to GSK983, IRF9 mRNA ([17]; 100 nM, 24 h): 1.6 fold
- Fold increase due to GSK983, MDM2 mRNA ([17]; 100 nM, 24 h): 2.4 fold
- Fold increase due to GSK983, MGP mRNA ([17]; 100 nM, 24 h): 2.0 fold
- Fold increase due to GSK983, ADAMTS5 mRNA [17, 24]: 1.3 ^b fold
- Fold increase due to GSK983, IFI6 mRNA [17, 24]: 1.1 ^b fold
- Fold increase due to GSK983, IRF3 mRNA [17, 24]: 1.1 ^b fold
- Fold increase due to GSK983, MMP1 mRNA [17, 24]: 5.2 ^b fold
- Fold increase due to GSK983, ABCD1 mRNA ([17]; 100 nM, 48 h): 3.7 fold
- Fold increase due to GSK983, ABCG1 mRNA ([17]; 100 nM, 48 h): 4.8 fold
- Fold increase due to GSK983, ADAMTS5 mRNA ([17]; 100 nM, 48 h): 7.5 fold
- Fold increase due to GSK983, BIK mRNA ([17]; 100 nM, 48 h): 3.7 fold
- Fold increase due to GSK983, CDKN1A mRNA ([17]; 100 nM, 48 h): 4.3 fold
- Fold increase due to GSK983, CSF2 mRNA ([17]; 100 nM, 48 h): 5.8 fold
- Fold increase due to GSK983, MDM2 mRNA ([17]; 100 nM, 48 h): 2.9 fold
- Fold increase due to GSK983, MGP mRNA ([17]; 100 nM, 48 h): 3.0 fold
- Fold increase due to GSK983, MMP1 mRNA ([17]; 100 nM, 48 h): 5.0 fold
- Fold increase due to GSK983, IFI16 mRNA [17, 25]: 0.8 ^b fold
- Fold increase due to GSK983, IRF3 mRNA [17, 25]: 0.8 ^b fold
- Fold increase due to GSK983, IRF9 mRNA [17, 25]: 1.5 ^b fold
- Number of genes of the Pathway Set with significant increases in expression ([17]; primary human keratinocytes, at both 10 and 100 nM, 546 genes): 9 genes
- Outcome of growth inhibition over time ([18]; data not shown): cytostasis
- Imax, uninfected host cell growth, MTS ([18]; data of Fig. 3): 37%
- Imax, Growth, MTS ([18]; kidney epithelial, 72 h, 4 titrations): 43 ± 1%
- Imax, Growth, MTS ([19]; B lymphoblast): 84 ± 1.5%
- EC50 ([19]; Homo sapiens, read-out: K, growth, MTS): 0.009 ± 0.0006 µM
- Imax, HPV DNA, qPCR ([20]; HKC/HPV16, HPV type 16): 89 ± 2%
- Selectivity index ([20]; HPV DNA qPCR in HKC/HPV16 vs HKC): 18,000 ± 5,600
- EC50 ([20]; Human papillomavirus 16, read-out: K, HPV DNA, qPCR): 0.0022 ± 0.0002 µM
- EC50 ([21]; Homo sapiens, MOLT-4, 72 h, read-out: K, growth, MTS): 0.013 ± 0.0013 µM
- Imax, Growth, MTS ([21]; Molt4, T lymphoblast, 72 h): 85 ± 2%
- EC50 [22]: 0.01 to 0.05 µM
